Results from different studies.
Lines come from different studies, so protocols differ.
Target: Tyrosine-protein kinase Fer (FER, Homo sapiens, UniProt P16591)

| SMILES | effect on | action | technique | tested at | endpoint | result |
| --- | --- | --- | --- | --- | --- | --- |
| O=C(O)c1ccc2c3c1cccc3c(=O)n1c3ccccc3nc21 | enzyme activity | inhibitor | – | 0.5 µM | remaining activity | 96.5% |
| CCCS(=O)(=O)Nc1ccc(F)c(C(=O)c2c[nH]c3ncc(-c4ccc(Cl)cc4)cc23)c1F | enzyme activity | inhibitor | – | 1 µM | inhibition | < 10% |
| N#CCCc1ccc2c(c1)-c1[nH]c3ccc([N+](=O)[O-])cc3c1CC(=O)N2 | cell-free assay | – | – | 0.5 µM | remaining signal | 72.7% |
| COc1cc2ncnc(Nc3ccc(Oc4ccccc4)c(C)c3C)c2cc1OC | enzyme activity | inhibitor | – | 1 µM | inhibition | 18% |
| c1nc2c(Nc3ccc4c(c3)OCCO4)nc(Nc3ccc4c(c3)OCCO4)nc2[nH]1 | enzyme activity | inhibitor | – | 10 µM | activity vs control | 5.7% |
| CNC(=O)c1cc(Oc2ccc(NC(=O)Nc3ccc(Cl)c(C(F)(F)F)c3)cc2)ccn1 | enzyme activity | inhibitor | – | 10 µM | inhibition | -30% |
| Cc1ccc(C(=O)NCc2ccsc2)cc1C#Cc1cn(C(C)C)c2ncnc(N)c12 | enzyme activity | inhibitor | – | 1 µM | activity vs control | 92% |
| O=c1cc(-c2cccc3c2Sc2ccccc2S3)oc(N2CCOCC2)c1 | enzyme activity | inhibitor | – | 0.5 µM | remaining activity | 103% |
| Cc1ccc(Nc2nccc(N(C)c3ccc4c(C)n(C)nc4c3)n2)cc1S(N)(=O)=O | enzyme activity | inhibitor | – | 0.3 µM | inhibition | -24% |
| C[C@@H]1CN(c2cc(-c3n[nH]c4ccc(OC5(C)CC5)cc34)ncn2)C[C@H](C)O1 | cell-free assay | – | competition with immobilised ligand | 0.1 µM | remaining binding | 86% |
| COc1cc2nccc(Oc3ccc(NC(=O)c4c5n(n(-c6ccc(F)cc6)c4=O)CCCC5)cc3)c2cc1OC | enzyme activity | inhibitor | – | 0.1 µM | inhibition | -14% |
| CCN(CC)c1ccc(C2=NNC(=O)CC2C)cc1[N+](=O)[O-] (centres unmarked) | enzyme activity | inhibitor | – | 10 µM | remaining activity | 119% |
| CC/C(=N\NC(=O)NCc1cccc(O)c1)c1ccc(O)c(C)c1O | enzyme activity | inhibitor | – | 0.1 µM | inhibition | -2.3% |
| CC(C)(C)c1nc2c(s1)c1nc(N)ncc1c1ccc(NS(=O)(=O)c3c(F)cccc3F)c(F)c12 | enzyme activity | inhibitor | radiometric | 1 µM | remaining activity | 111% |
| O=C(Nc1cnn(-c2csc(C(=O)NC3COC3)c2)c1)Nc1c(F)cccc1Cl | enzyme activity | inhibitor | – | 5 µM | remaining activity | 89.8% |
| CCN(CC)CCNC(=O)c1c(C)[nH]c(/C=C2\C(=O)Nc3ccc(F)cc32)c1C | enzyme activity | inhibitor | – | 10 µM | inhibition | 55% |

| SMILES | effect on | action | technique | tested at | endpoint | result |
| --- | --- | --- | --- | --- | --- | --- |
| Cc1c[nH]c2nccc(Oc3c(F)cc(Nc4cc(Cl)nc(N)n4)cc3F)c12 | cell-free assay | – | competition with immobilised ligand | 0.1 µM | remaining binding | 100% |
| C[S+]([O-])c1ccc(-c2nc(-c3ccncc3)c(-c3ccc(F)cc3)[nH]2)cc1 (centres unmarked) | cell-free assay | – | – | 0.5 µM | remaining signal | 95% |
| CCCCN(CCCC)C(=O)CN1C[C@H](c2cc(OC)c3c(c2)OCO3)[C@@H](C(=O)O)[C@@H]1CC(C)(C)CCC | cell-free assay | – | competition with immobilised ligand | 1 µM | remaining binding | 100% |
| O=c1c2ccccc2[nH]c(=S)n1CCN1CCC(=C(c2ccc(F)cc2)c2ccc(F)cc2)CC1 | enzyme activity | inhibitor | – | 0.5 µM | remaining activity | 95.2% |
| CN(C)C(=O)Cn1cc(-c2nc(C3(c4ccc(-c5cnc(N)nc5)cc4)CC3)no2)cn1 | cell-free assay | – | competition with immobilised ligand | 1 µM | remaining binding | 79% |
| Cc1ccc(C(=O)Nc2ccc(CN3CCN(C)CC3)c(C(F)(F)F)c2)cc1C#Cc1cnc2cccnn12 | enzyme activity | – | – | 23.5 nM | remaining activity | 94% |
| C=CC(=O)Nc1cc(Nc2nccc(Nc3cc(Cl)c(F)cc3C(C)(C)O)n2)c(OC)cc1N1CC[C@@H](N(C)C)C1 | enzyme activity | inhibitor | – | 1 µM | inhibition | 8% |
| CC(C)(O)[C@H]1CC[C@H](Nc2ccc3ncc(-c4cccc(C(F)(F)F)c4)n3n2)CC1 | enzyme activity | inhibitor | – | 1 µM | remaining activity | 77.1% |
| C[C@@H](c1cccc(C#N)c1)n1cc(Cl)cc(C(N)=O)c1=N | cell-free assay | – | competition with immobilised ligand | 1 µM | remaining binding | 100% |
| O=C1Nc2ccc(Cl)cc2C1=Cc1cc(Cl)c(O)c(Cl)c1 | cell-free assay | – | – | 0.5 µM | remaining signal | 92.1% |
| CO[C@@H](C)c1c(Nc2ccc([C@H](N(C)C(=O)C3CCS(=O)(=O)CC3)C(F)(F)F)cc2)cnc2cc(Cl)nn12 | cell-free assay | – | competition with immobilised ligand | 1 µM | remaining binding | 88% |
| COc1cc(Nc2c(C#N)cnc3cc(OCCCN4CCN(C)CC4)c(OC)cc23)c(Cl)cc1Cl | cell-free assay | – | – | 0.5 µM | remaining signal | 54.6% |
| Nc1cnc(N2CCc3cc(S(=O)(=O)Nc4c(F)cc(Cl)cc4F)cc(N4CCCC4=O)c32)nc1 | cell-free assay | – | competition with immobilised ligand | 1 µM | remaining binding | 100% |
| CNC(=O)c1cc2c(Oc3ccc(NC(=O)C4(C(=O)Nc5ccc(F)cc5)CC4)cc3)ccnc2cc1OC | enzyme activity | inhibitor | radiometric | 1 µM | inhibition | 74% |
| CC1=C(C#N)C(c2ccc3c(c2)c(NC(=O)c2ccccc2C)nn3C)C(C#N)=C(C)N1 | cell-free assay | – | competition with immobilised ligand | 1 µM | remaining binding | 88% |
| CN1CC(Oc2cnc(C#N)cc2-c2ccn3nc(NC(=O)C4CC4)cc3c2)C1 | enzyme activity | inhibitor | – | 1 µM | inhibition | 1% |
